# NF-kB expr up – activators of NF-kB expression in neurons, primary screen, cell-based, HTS. human neuronal cells, NF-kB reporter expression; hits give high values. fold change at 12.5 µM. hit rate 1.6% among 190,000. AID 1239, 2008; in the data active means fold change above about 3.3
# Pf gametocyte – late stage P. falciparum gametocyte viability inhibitors, primary screen, ATP luminescence, HTS; P. falciparum stage V gametocytes, 24 h; inhibition, % at 10.9 µM; hit rate 0.065% among 150,000; AID 743093, 2013;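 active means inhibition above the mean plus 3 SD of compounds within the control limits, set per campaign, cut at about 38% in these data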;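 further: 0% = DMSO wells and 100% = medium only without gametocytes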
# STAT1 activator – STAT1 signaling activators, primary screen, cell-based, HTS, luciferase reporter; NIH 3T3 STAT1-luciferase reporter, IFN-gamma, luminescence; 100% = IFN-gamma alone, no compound; activation (% of control), % at 5.5 µM; hit rate 2.6% among 200,000;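 active means activation above the screen-wide mean activation plus 3 SD, cut at about 130% in these data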;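 further: raw ratio to IFN-gamma control signal so 100% means no change and 0% no light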
# APP 5'UTR act – activators of APP 5'UTR luciferase reporter, primary screen, SH-SY5Y cells | activation, % at 2 µM | AID 1276, 2008 | hit rate 1% among 190,000 | SH-SY5Y APP 5'UTR luciferase reporter, luminescence; zero percent = DMSO vehicle wells;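 active means activation above a set limit, based on mean plus 3 SD of controls, cut at about 140% in these data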
# STAT1 inh – STAT1 signaling inhibitors, primary screen, cell-based, HTS, luciferase reporter. hit rate 0.35% among 200,000. inhibition, % at 5.5 µM. NIH 3T3 STAT1-luciferase reporter, IFN-gamma, luminescence;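 active means inhibition above a set limit, the mean inhibition across all tested compounds plus 3 SD, cut at about 34% in these data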;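 further: 0% = IFN-gamma with DMSO and 100% = IFN-gamma with 300 µM nifuroxazide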
# STAT3 activator – IL-6 driven STAT3 reporter potentiators, primary screen, U3A cells, luciferase, luminescence, MLSCN library | IL-6 STAT3-luciferase reporter; 100% = signal with IL-6 EC80 alone | activation (% of control), % at 5.6 µM | hit rate 0.91% among 190,000 | AID 871, 2007;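 active means activation above the screen-wide mean of compound activation plus 3 SD, cut at about 130% in these data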;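 further: 0% = background luminescence of wells with medium and substrate only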
#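 Test system: human U3A cells carrying STAT3-luciferase construct; control set: IL-6-only wells as 100% reference; timing: compound pre-incubation 1 h before IL-6, then 6 h stimulation at 37 °C; also added: IL-6 stimulus at 33 ng/mL final; evaluation: % activation versus median of IL-6-stimulated wells; detection: reporter luminescence signal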
# An asterisk follows results filed as active; / = no result given. This is a sample that favours compounds with a hit; in the whole collection about 3.9% have one here.
SMILES,NF-kB expr up,Pf gametocyte,STAT1 activator,APP 5'UTR act,STAT1 inh,STAT3 activator
CCN(CC)c1ccc(/C=N/NC(=O)c2ccc(Br)o2)cc1,4.3*,-10,138*,96,-42,107
O=S(=O)(Nc1nc2ccccc2nc1NCC1CCCO1)c1ccccc1 (stereo not given),/,1,/,/,/,/
CCc1c(C)nc(SCC(=O)c2cccs2)c(C#N)c1C,2.7,/,136*,30,-40,149*
COc1cccc(-c2cc(C(=O)NC3CCCC3)no2)c1,4.9*,/,144*,18,-50,89
CC/C(=N\NC(=O)c1ccoc1C)c1ccc(C)o1,2,-33,130*,114,-34,106
Nc1ncc([N+](=O)[O-])cc1S(=O)(=O)c1ccccc1,/,22,/,/,/,/
Cc1ccc(-c2ccc(SCC(=O)Nc3nonc3C)nn2)cc1,1.3,-15,105,18,-6,100
COc1ccccc1-c1ccc(Nc2cccc(C(F)(F)F)c2)nn1,1,/,105,11,-20,95
COc1ccccc1-c1cc(C(=O)Nc2cccnc2)no1,2.8,3,131*,-96,-34,112
CC(NC(=O)c1cc(COc2c(F)cccc2F)on1)c1cnn(-c2ccccc2)c1 (stereo not given),2.2,18,128,23,-29,92
COCCn1c(-c2ccc(Br)cc2)nc2oc3cc(OC)ccc3c(=O)c2c1=O,/,11,/,/,/,/
COc1ccc(-c2ccc(=O)n(Cc3ccc([N+](=O)[O-])cc3)n2)cc1,0.79,12,86,-12,13,134*
Cc1cc(NC(=O)c2ccccc2)sc1C,5.3*,/,131*,154*,-34,92
CC(C)NC(=O)COC(=O)C1CSC2(c3ccc(Br)cc3)CCC(=O)N12 (stereo not given),1.1,-8,98,11,2,98
Cc1sc2c(c1C)C(=O)NC(c1cccc(O)c1)N2 (stereo not given),1.9,/,103,14,-3,144*
Nc1ccc(C#Cc2ccc3sc4ccccc4c(=O)c3c2)cc1,/,-22,/,/,/,/
CCOC(=O)c1ccc(N/C=C/C(=O)c2ccc(OC)c(OC)c2)cc1,1.1,-7,105,12,-5,93
C=CCN=c1scc(-c2ccc3c(c2)NC(=O)CO3)n1/N=C(\C)c1ccccn1,0.75,5,80,-52,21,39
Clc1c(CSc2nc3ccccc3o2)nc2sccn12,8.1*,10,127,136*,-29,90
O=C(N/N=C/C=C/c1ccccc1)NC1CCCCC1,1.2,-11,116,0,-19,101
COC(=O)c1sccc1NC(=O)c1c(C)noc1C,1.1,/,108,-12,-9,99
CCCn1c(C)cs/c1=N\C(=S)Nc1ccccc1,1.1,-1,97,25,3,97
O=C(Cc1cn(Cc2cccc(Cl)c2)c2ccccc12)N1CCCCCC1,0.85,3,98,6,2,106
Brc1ccccc1-n1nnc(-c2cccnc2)n1,1.8,/,126,-2,-26,/
CC(C)(C)NC(=O)C(c1cccs1)N(Cc1ccc(F)cc1)C(=O)c1csnn1 (stereo not given),1.2,/,91,12,8,103
SMILES,NF-kB expr up,Pf gametocyte,STAT1 activator,APP 5'UTR act,STAT1 inh,STAT3 activator
C/C(=N\NC(=O)c1nn(C)cc1Br)c1ccc(NC(=O)c2ccncc2)cc1,1.4,-14,131*,10,-35,104
Nc1c(-c2ccccc2)cnn1-c1ccc(C(=O)O)cc1,5.7*,-5,133*,138*,-36,102
COc1cc(OC)cc(-c2cc3nc(C)c(CCC(=O)O)c(C)n3n2)c1,0.29,/,52,-78,53*,31
CCSc1ccc([C@@H]2[C@@H]3C(=O)N(CC)C(=O)[C@@H]3[C@]3(C(=O)OC)CCCN23)cc1,/,-25,/,/,/,/
c1ccc2nc(-c3ccc(N4CCOCC4)cc3)ccc2c1,2.4,-11,38,/,68*,22
COc1ccc(OC[C@@H](O)CNC(=O)c2cccc3c2C(=O)c2ccc(Cl)cc2S3(=O)=O)cc1,/,2,/,/,/,/
Cc1ccc2oc(-c3cccc(N)c3)nc2c1,8.9*,-16,92,158*,8,84
O=C(/C=C/c1ccc([N+](=O)[O-])cc1)c1cccs1,/,-10,/,/,/,/
O=c1[nH]n(Cc2ccccc2)c(=O)c2ccccc12,4.9*,/,109,3,-10,96
Cc1cc(=O)[nH]c(-c2ccccc2OC(F)(F)F)n1,/,-3,/,/,/,/
O=C(Nc1ccc(-c2nc3cccnc3s2)cc1)c1cccnc1Cl,/,2,/,/,/,/
CCOc1ccccc1NC(=O)CN1C(=O)C(C)SC(C)C1=O (stereo not given),1,16,87,1,14,111
Cc1cc2c3c(c1)C(C)CC(C)(C)N3C(=O)C2=C(C#N)C#N (stereo not given),/,-7,/,/,/,/
CCC(=O)Nc1nc2ccc(S(C)(=O)=O)cc2s1,1.6,/,131*,-10,-33,121
O=C(Nc1ccc(CN2CCOCC2)cc1)c1cccc(F)c1,2.1,14,133*,76,-38,104
Cc1ccc(NC(=O)CSCc2ccco2)cc1,2,13,129*,32,-31,103
O=C(O)c1ccccc1NN=C1CCCCC1,3.4*,26,138*,125,-43,116
N#CC1=C(N)Nc2ncnn2C1c1ccc(F)cc1 (stereo not given),1.1,-3,98,-11,2,96
N#Cc1cc2c(nc1SCc1nc3ccccc3[nH]1)CCC2,1.6,/,127,248*,-30,92
O=C(N[C@H]1C/C=C\C[C@@H](CC(=O)N(CCO)Cc2ccccc2)C(=O)NC[C@H](c2ccccc2)OC1=O)OCC1c2ccccc2-c2ccccc21,/,0,/,/,/,/
Cc1ccc2[nH]c3c(=O)n4c(nc3c2c1)SCC4,1.2,15,88,2,12,82
C(=N\NC1=Nc2cccc3cccc1c23)/c1ccccc1,1.6,3,180*,-31,-89,144*
Cc1ccc(-n2nnc3ccccc3c2=O)cc1C,2.1,22,134*,86,-35,102
O=C(Nc1nsc(-c2ccccc2)n1)c1cccs1,4.2*,-3,148*,149*,-51,62
Cc1ccc(-c2nc3ccc([N+](=O)[O-])cc3[nH]2)cc1,5.9*,19,71,152*,31,40
COc1cccc(-c2nc(-c3cccs3)no2)c1,/,-3,/,/,/,/
Cc1cccc(OCC(=O)Nc2ccc3c(c2)OCO3)c1C,1.2,/,100,26,0,92
CCC(=O)Nc1ccc(-c2cc3ccccc3oc2=O)cc1,2.6,/,143*,-17,-48,88

# Compound activity (PubChem BioAssay)
